Assay results published in ChEMBL document CHEMBL6134777, “Modulating polybasic character of galactose-based glycosylated antitumor ether lipids for enhanced cytotoxic response” (2025).
The source made the active and inactive calls. The calls are words filed in the database; no cut-off is given here.

How the values were obtained:
JIMT-1 [1] = assay: Cytotoxicity against human JIMT-1 cells assessed as cell death measured after 48 hrs; format: functional
In short: (§1)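 DU-145 (5000 cells/well) or JIMT-1 (8000 cells/well) in DMEM with 10% FBS and penicillin/streptomycin. Plated cells rested 24 h, then received increasing drug concentrations (30 mM stock) for 48 h. Viability by PrestoBlue 10% v/v for 40-45 min, fluorescence ex 560/em 590 nm, blank-subtracted, relative to vehicle. Two independent experiments, five wells per concentration.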

BT-474 [2] = assay: Cytotoxicity against human BT-474 cells assessed as cell death measured after 48 hrs; format: functional
In short: (§2)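 BT-474 cells in DMEM/F12 with 10% FBS plus penicillin/streptomycin, 37°C, 5% CO2. Seeded at 10,500 cells/well and left 24 h, then exposed to rising drug concentrations (stock 30 mM) for 48 h. Read-out: PrestoBlue (10% v/v), 40-45 min, fluorescence ex 560/em 590 nm. Values are blank-subtracted and expressed relative to vehicle-treated cells. Two independent experiments, five wells per concentration.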

MIA PaCa-2 [3] = assay: Cytotoxicity against human MIA PaCa-2 cells assessed as cell death measured after 48 hrs; format: functional
In short: (§3)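 MIAPaCa-2 in DMEM with 10% FBS, 2.5% horse serum and penicillin/streptomycin, seeded at 7500 cells/well. After 24 h, treated 48 h with increasing drug concentrations from a 30 mM stock. PrestoBlue 10% v/v, 40-45 min, fluorescence 560/590 nm, blank-subtracted, relative to vehicle-treated cells. Two independent experiments, five wells per concentration.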

DU-145 [4] = assay: Cytotoxicity against human DU-145 cells assessed as cell death measured after 48 hrs; format: functional; in short: as §1
[5] = Potency index, ratio of monobasic GAEL IC50 to test compound IC50 for cytotoxicity against human JIMT-1 cells assessed as cell death measured after 48 hrs; format: functional
[6] = Potency index, ratio of monobasic GAEL IC50 to test compound IC50 for cytotoxicity against human DU-145 cells assessed as cell death measured after 48 hrs; format: functional
[7] = Potency index, ratio of monobasic GAEL IC50 to test compound IC50 for cytotoxicity against human MIAPaCa-2 cells assessed as cell death measured after 48 hrs; format: functional, MIA PaCa-2
MDA-MB-231 = assay: Cytotoxicity against human MDA-MB-231 cells assessed as cell viability measured after 48 hrs by using PrestoBlue cell viability assay; format: functional
In short: (§4)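 DMEM with 10% FBS plus penicillin/streptomycin, 37°C, 5% CO2. Seeding per well: BxPC3 7500, COV362 7500, HEYC2 8000, HepG2 8000, MDA-MB-231 8000. After 24 h, drug added at increasing concentrations (30 mM stock) for 48 h. PrestoBlue 10% v/v for 40-45 min; fluorescence 560/590 nm, blank-subtracted, relative to vehicle. Two experiments, five wells each; CC50 by nonlinear regression.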

BT-474 [8] = assay: Cytotoxicity against human BT-474 cells assessed as cell death at 6 to 10 uM measured after 48 hrs; format: functional, cell-based; conditions: dose 6-10 µM; in short: as §2
[9] = Cytotoxicity against human HEY C2 cells assessed as cell viability measured after 48 hrs by using PrestoBlue cell viability assay; format: functional; in short: as §4
JIMT-1 [10] = assay: Cytotoxicity against human JIMT-1 cells assessed as cell death at 6 to 10 uM measured after 48 hrs; format: functional, cell-based; conditions: dose 6-10 µM; in short: as §1
BXPC-3 = assay: Cytotoxicity against human BXPC-3 cells assessed as cell viability measured after 48 hrs by using PrestoBlue cell viability assay; format: functional; in short: as §4
HepG2 [11] = assay: Cytotoxicity against human HepG2 cells assessed as elimination of cells at 6 uM measured after 48 hrs by using PrestoBlue cell viability assay; format: functional; in short: as §4
[12] = Cytotoxicity against human COV362 cells assessed as cell viability measured after 48 hrs by using PrestoBlue cell viability assay; format: functional; in short: as §4
HepG2 [13] = assay: Cytotoxicity against human HepG2 cells assessed as cell viability measured after 48 hrs by using PrestoBlue cell viability assay; format: functional; in short: as §4
DU-145 [14] = assay: Cytotoxicity against human DU-145 cells assessed as cell death at 4 to 8 uM measured after 48 hrs in presence of MX1013 pan-caspase inhibitor; conditions: dose 4-8 µM
MIA PaCa-2 [15] = assay: Cytotoxicity against human MIAPaCa-2 cells assessed as cell death at 6 to 10 uM measured after 48 hrs; format: functional, cell-based; conditions: dose 6-10 µM; in short: as §3
OVCAR-3 [16] = assay: Cytotoxicity against human OVCAR-3 cells assessed as elimination of cells at 6 uM measured after 48 hrs by using PrestoBlue cell viability assay; format: functional
In short: (§5)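 OVCAR-3 in RPMI with 10% FBS, 0.01 mg/mL insulin and penicillin/streptomycin, seeded at 7500 cells/well. After 24 h, exposed 48 h to increasing drug concentrations (30 mM stock). PrestoBlue 10% v/v, 40-45 min, fluorescence ex 560/em 590 nm, blank-subtracted, relative to vehicle. Two experiments, five wells per concentration.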

[17] = Cytotoxicity against human COV362 cells assessed as cell death at 8 uM measured after 48 hrs by using PrestoBlue cell viability assay; format: functional
In short: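 COV362 cells in DMEM with 10% FBS and penicillin/streptomycin at 37 °C and 5% CO₂, seeded at 7500 per well. After 24 h, exposed 48 h to increasing drug concentrations diluted from a 30 mM stock. PrestoBlue (10% v/v) added for 40-45 min, fluorescence read at ex 560/em 590 nm. Cell-free blanks subtracted, viability relative to vehicle. Two independent experiments, five wells per concentration.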

OVCAR-3 [18] = assay: Cytotoxicity against human OVCAR-3 cells assessed as cell viability measured after 48 hrs by using PrestoBlue cell viability assay; format: functional; in short: as §5
DU-145 [19] = assay: Cytotoxicity against human DU-145 cells assessed as cell death at 6 to 10 uM measured after 48 hrs; format: functional, cell-based; conditions: dose 6-10 µM; in short: as §1
DU-145 [20] = assay: Cytotoxicity against human DU-145 cells assessed as cell death up to 10 uM measured after 48 hrs; format: functional, cell-based; in short: as §1
MIA PaCa-2 [21] = assay: Cytotoxicity against human MIAPaCa-2 cells assessed as cell death up to 10 uM measured after 48 hrs; format: functional, cell-based; in short: as §3
BT-474 [22] = assay: Cytotoxicity against human BT-474 cells assessed as cell death up to 10 uM measured after 48 hrs; format: functional, cell-based; in short: as §2
JIMT-1 [23] = assay: Cytotoxicity against human JIMT-1 cells assessed as cell death up to 10 uM measured after 48 hrs; format: functional, cell-based; in short: as §1

| SMILES | CC50 (JIMT-1 [1]) [µM] | CC50 (BT-474 [2]) [µM] | CC50 (MIA PaCa-2 [3]) [µM] | CC50 (DU-145 [4]) [µM] | Ratio IC50 [5] | Ratio IC50 [6] | Ratio IC50 [7] | further results |
| --- | --- | --- | --- | --- | --- | --- | --- | --- |
| CCCCCCCCCCCCCCCCOC[C@H](CO[C@H]1O[C@H](CN)[C@H](N)[C@H](O)[C@H]1N)OC | 5.4 | 8 | 5.3 | 6.7 | – | – | – | – |
| CCCCCCCCCCCCCCCCOC[C@H](CN)O[C@@H]1O[C@H](CO)[C@H](N)[C@H](O)[C@H]1N | 8.9 | > 10 | 7.4 | > 10 | – | – | – | – |
| CCCCCCCCCCCCCCCCOC[C@H](CO[C@@H]1O[C@H](CN)[C@H](O)[C@H](O)[C@H]1N)OC | 5.7 | 6.4 | 7.5 | 6.6 | 1.5 | 1.5 | 1.5 | – |
| CCCCCCCCCCCCCCCCOC[C@H](CO[C@@H]1O[C@H](CN)[C@H](N)[C@H](O)[C@H]1N)OC | 3.8 | 5.6 | 4.5 | 3.3 | 2 | 2 | 2 | CC50 (MDA-MB-231): 6.5 µM; Activity (BT-474 [8]): Active; CC50 [9]: 5.5 µM; Activity (JIMT-1 [10]): Active; CC50 (BXPC-3): 2.6 µM; Activity (HepG2 [11]): 100%; CC50 [12]: 3.1 µM; CC50 (HepG2 [13]): 3.6 µM; Activity (DU-145 [14]): Active; Activity (MIA PaCa-2 [15]): Active; Activity (OVCAR-3 [16]): 100%; Activity [17]: 100%; CC50 (OVCAR-3 [18]): 2.6 µM; Activity (DU-145 [19]): Active |
| CCCCCCCCCCCCCCCCOC[C@H](CO[C@H]1O[C@H](CO)[C@H](O)[C@H](O)[C@H]1N)OC | 9.9 | > 20 | 10 | 10.9 | – | – | – | – |
| CCCCCCCCCCCCCCCCOC[C@H](CO[C@H]1O[C@H](CO)[C@H](N)[C@H](O)[C@H]1N)OC | 5 | > 10 | 6.5 | 6.3 | – | – | – | – |
| COc1cccc2c1C(=O)c1c(O)c3c(c(O)c1C2=O)C[C@@](O)(C(=O)CO)C[C@@H]3O[C@H]1C[C@H](N)[C@H](O)[C@H](C)O1 | – | – | – | – | – | – | – | Activity (DU-145 [20]): inactive; Activity (MIA PaCa-2 [21]): inactive; Activity (BT-474 [22]): inactive; Activity (JIMT-1 [23]): inactive |
| CCCCCCCCCCCCCCCCOC[C@H](CO[C@@H]1O[C@H](CO)[C@H](N)[C@H](O)[C@H]1N)OC | 5.8 | > 10 | 7.8 | 6.6 | – | – | – | – |
| CCCCCCCCCCCCCCCCOC[C@H](CN)O[C@H]1O[C@H](CO)[C@H](N)[C@H](O)[C@H]1N | 6.3 | 7.4 | 8.1 | 8.2 | – | – | – | – |
| CCCCCCCCCCCCCCCCOC[C@H](CO[C@H]1O[C@H](CN)[C@H](O)[C@H](O)[C@H]1N)OC | 4.9 | 6.9 | 6.6 | 5.5 | 1.5 | 1.5 | 1.5 | – |
